According to ChEMBL document CHEMBL2321744 (J Med Chem, 2013):
Calls of active or inactive are those of the source. No cut-off for these calls is given here.

Experiments:
[1] = biological target: T1, Phospholipase D2 (Homo sapiens, UniProt O14939); test: Inhibition of GFP-tagged PLD2 in human HEK293 cells assessed as deuterated 1-butanol incorporation pretreated for 5 mins prior to substrate addition measured after 30 mins by mass spectrometry
[2] = biological target: T2, Phospholipase D1 (Homo sapiens, UniProt Q13393); test: Inhibition of PLD1 in human Calu-1 cells assessed as deuterated 1-butanol incorporation pretreated for 5 mins prior to substrate addition measured after 30 mins by mass spectrometry
T2 sequence (Q13393 whole entry): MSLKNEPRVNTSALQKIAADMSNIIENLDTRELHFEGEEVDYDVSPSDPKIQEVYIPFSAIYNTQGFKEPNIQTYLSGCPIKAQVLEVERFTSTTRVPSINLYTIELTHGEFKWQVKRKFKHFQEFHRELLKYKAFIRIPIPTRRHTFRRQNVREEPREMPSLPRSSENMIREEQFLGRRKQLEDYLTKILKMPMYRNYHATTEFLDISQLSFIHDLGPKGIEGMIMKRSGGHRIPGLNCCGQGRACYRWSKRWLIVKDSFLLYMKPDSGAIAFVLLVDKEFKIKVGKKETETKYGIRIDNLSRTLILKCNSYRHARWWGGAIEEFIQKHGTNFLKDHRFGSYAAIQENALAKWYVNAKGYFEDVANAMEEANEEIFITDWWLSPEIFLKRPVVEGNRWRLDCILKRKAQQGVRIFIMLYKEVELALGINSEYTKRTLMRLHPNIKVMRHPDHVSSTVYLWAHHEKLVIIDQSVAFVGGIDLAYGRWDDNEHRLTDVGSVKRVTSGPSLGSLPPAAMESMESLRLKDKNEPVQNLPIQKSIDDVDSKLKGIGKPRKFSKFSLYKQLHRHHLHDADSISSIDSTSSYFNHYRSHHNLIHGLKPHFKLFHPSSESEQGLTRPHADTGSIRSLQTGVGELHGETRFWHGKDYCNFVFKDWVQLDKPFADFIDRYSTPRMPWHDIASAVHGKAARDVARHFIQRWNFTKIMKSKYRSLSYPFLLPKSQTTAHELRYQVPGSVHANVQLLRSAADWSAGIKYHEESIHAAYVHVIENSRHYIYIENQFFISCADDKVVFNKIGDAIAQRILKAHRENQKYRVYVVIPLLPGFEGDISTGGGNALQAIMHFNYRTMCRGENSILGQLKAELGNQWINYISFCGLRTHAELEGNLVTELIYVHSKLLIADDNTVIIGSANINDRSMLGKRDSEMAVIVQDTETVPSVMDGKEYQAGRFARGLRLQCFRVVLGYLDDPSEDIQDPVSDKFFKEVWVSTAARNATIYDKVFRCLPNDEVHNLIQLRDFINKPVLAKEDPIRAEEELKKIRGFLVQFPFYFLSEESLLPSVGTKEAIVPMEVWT

[3] = Cytotoxicity against human U87MG cells assessed as cell viability up to 10 uM by WST-1 assay in presence of 10% FBS relative to control; type: cell-based; conditions: u-87mg atcc
In short: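 U87-MG cells in 10% FBS were exposed to compound at concentrations up to 10 μM. Viability was compared with DMSO vehicle.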

[4] = Solubility of the compound in PBS buffer; type: physicochemical
[5] = Stability of the compound in PBS buffer up to 48 hrs; type: physicochemical
[6] = biological target: T1, Phospholipase D2; conditions: U-87MG ATCC
[7] = in vivo; conditions: black6 (printed 'balck6'), mouse, lung, ip, 10 mg/kg
[8] = in vivo; conditions: black6 (printed 'balck6'), mouse, brain, ip, 10 mg/kg
[9] = test system: U-87 MG; test: Increase in caspase 3/7 activation in human U87MG cells after 6 to 72 hrs under serum free conditions; type: functional, cell-based; conditions: U-87MG ATCC
[10] = biological target: hERG (KCNH2) (Homo sapiens, UniProt Q12809); test: Inhibition of human ERG at 10 uM by radioligand binding assay
Chain of hERG (KCNH2) (Q12809 whole entry): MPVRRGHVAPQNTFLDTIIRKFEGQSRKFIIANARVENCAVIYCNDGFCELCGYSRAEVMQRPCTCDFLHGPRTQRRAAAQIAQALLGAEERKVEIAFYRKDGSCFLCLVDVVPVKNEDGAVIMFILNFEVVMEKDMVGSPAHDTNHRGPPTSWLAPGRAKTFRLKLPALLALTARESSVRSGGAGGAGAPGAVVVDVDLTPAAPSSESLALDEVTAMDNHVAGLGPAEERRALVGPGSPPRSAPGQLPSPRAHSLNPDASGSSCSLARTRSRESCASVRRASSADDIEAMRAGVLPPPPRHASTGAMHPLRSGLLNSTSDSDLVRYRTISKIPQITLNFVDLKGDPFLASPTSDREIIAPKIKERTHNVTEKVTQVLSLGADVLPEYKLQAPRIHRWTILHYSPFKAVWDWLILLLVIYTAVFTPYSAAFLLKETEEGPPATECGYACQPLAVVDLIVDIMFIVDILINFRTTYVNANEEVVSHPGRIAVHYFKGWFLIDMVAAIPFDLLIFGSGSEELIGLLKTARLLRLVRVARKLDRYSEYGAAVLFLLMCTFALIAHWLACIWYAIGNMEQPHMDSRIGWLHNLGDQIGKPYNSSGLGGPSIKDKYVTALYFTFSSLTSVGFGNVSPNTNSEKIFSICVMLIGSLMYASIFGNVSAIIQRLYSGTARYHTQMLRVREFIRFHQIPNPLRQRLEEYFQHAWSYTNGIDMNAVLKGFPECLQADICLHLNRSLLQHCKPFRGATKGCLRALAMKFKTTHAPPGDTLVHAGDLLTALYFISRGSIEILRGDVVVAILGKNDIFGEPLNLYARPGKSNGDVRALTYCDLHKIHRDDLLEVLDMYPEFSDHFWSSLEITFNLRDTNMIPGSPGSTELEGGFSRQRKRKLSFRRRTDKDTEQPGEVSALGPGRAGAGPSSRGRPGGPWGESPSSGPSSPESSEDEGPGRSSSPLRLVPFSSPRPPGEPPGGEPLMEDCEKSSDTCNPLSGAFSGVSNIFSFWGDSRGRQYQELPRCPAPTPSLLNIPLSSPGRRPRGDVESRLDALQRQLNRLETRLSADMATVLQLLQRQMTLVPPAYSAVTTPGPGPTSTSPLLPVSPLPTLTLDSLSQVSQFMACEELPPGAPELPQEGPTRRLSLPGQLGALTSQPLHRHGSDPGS

T1 sequence (O14939 whole entry): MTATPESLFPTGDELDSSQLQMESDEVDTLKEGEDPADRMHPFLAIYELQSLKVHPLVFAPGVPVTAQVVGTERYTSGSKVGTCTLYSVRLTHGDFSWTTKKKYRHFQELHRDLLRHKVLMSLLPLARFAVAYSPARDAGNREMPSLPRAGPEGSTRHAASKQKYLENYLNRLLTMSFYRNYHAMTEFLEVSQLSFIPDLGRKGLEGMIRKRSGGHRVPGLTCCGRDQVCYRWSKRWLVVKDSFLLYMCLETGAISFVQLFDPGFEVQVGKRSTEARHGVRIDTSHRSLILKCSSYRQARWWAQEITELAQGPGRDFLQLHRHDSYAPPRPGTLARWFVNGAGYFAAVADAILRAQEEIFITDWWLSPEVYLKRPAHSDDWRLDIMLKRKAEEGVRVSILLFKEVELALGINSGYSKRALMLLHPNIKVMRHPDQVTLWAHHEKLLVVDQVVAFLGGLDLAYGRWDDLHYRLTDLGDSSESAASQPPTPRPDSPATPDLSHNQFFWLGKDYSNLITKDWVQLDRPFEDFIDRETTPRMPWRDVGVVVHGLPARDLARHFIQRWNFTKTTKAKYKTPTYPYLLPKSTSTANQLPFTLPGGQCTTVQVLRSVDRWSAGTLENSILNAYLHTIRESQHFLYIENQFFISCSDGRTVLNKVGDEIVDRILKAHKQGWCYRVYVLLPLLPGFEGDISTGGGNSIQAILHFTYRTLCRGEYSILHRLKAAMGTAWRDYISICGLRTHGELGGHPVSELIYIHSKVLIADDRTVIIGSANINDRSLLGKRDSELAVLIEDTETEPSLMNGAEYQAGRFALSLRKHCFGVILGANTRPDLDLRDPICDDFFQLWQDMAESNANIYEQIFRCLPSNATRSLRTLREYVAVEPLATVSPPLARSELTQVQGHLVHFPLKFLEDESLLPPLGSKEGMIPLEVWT

Row | SMILES | IC50 [1] [nM] | IC50 [2] [nM] | other results
1 | C[C@H](CN1CCC2(CC1)C(=O)NCN2c1cccc(F)c1)NC(=O)c1ccc(F)c(F)c1 | 3450 | 1400 | –
2 | C[C@H](CN1CCC2(CC1)C(=O)NCN2c1cccc(F)c1)NC(=O)c1ccc(Br)cc1 | 800 | – | –
3 | C[C@@H](CN1CCC2(CC1)C(=O)NCN2c1cccc(F)c1)NC(=O)c1ccc(F)c(F)c1 | 120 | 86 | –
4 | O=C(NCCN1CCC2(CC1)C(=O)NCN2c1cccc(F)c1)c1ccc(F)c(F)c1 | – | – | Activity [3]: Non-toxic; solubility [4]: soluble; Stability [5]: Stable; inhibition [6]: Dose-dependent effect; AUC at 6 h [7]: 4.61 µM·h; AUC at 6 h [8]: 0.08 µM·h
5 | Cc1cccc(N2CNC(=O)C23CCN(C[C@H](C)NC(=O)c2ccc(Br)cc2)CC3)c1 | – | – | Activity [9]: Active; Activity [3]: Non-toxic; solubility [4]: soluble; inhibition at 10 µM [10]: > 50%; Stability [5]: Stable
6 | O=C(NCCN1CCC2(CC1)C(=O)NCN2c1cccc(F)c1)c1ccc(Br)cc1 | 200 | 1540 | –
7 | C[C@@H](CN1CCC2(CC1)C(=O)NCN2c1cccc(F)c1)NC(=O)c1ccc(F)cc1 | 35 | 20 | –
8 | O=C(NCCN1CCC2(CC1)C(=O)NCN2c1cccc(F)c1)c1ccc(F)cc1 | 350 | – | –
9 | C[C@H](CN1CCC2(CC1)C(=O)NCN2c1cccc(F)c1)NC(=O)c1ccc(F)cc1 | 1060 | 760 | –
